Source: ChEMBL document CHEMBL5058577, “EUbOPEN Chemogenomics Library 2 (Multiplex)” (2022)

Test system: HEK-293T
Assay: Multiplex assay against HEK293T
Assay type: toxicity, cell-based
Conditions: human
How it was run: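 Phenotypes for tubulin, mitochondrial mass and membrane permeability are expressed as per cents of healthy-nucleus cells. Cells were stained live at seeding with Hoechst33342, BioTracker Green Microtubule Cytoskeleton Dye, MitoTracker Red and Annexin V Alexa Fluor 680, then imaged after compound addition on a CQ1 microscope at 37°C and 5% CO2. Machine-learning gating in CellPathfinder separated Hoechst high-intensity objects from normal cells, divided normal cells by nuclear state (healthy, pyknosed, fragmented) and divided pyknosed cells into mitotic or apoptotic.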

[1] = 12 h, 1 µM, compound concentration 1 uM, replicate 1
[2] = 12 h, 1 µM, compound concentration 1 uM, replicate 2
[3] = 12 h, 10 µM, compound concentration 10 uM, replicate 1
[4] = 12 h, 10 µM, compound concentration 10 uM, replicate 2
[5] = 24 h, 1 µM, compound concentration 1 uM, replicate 1
[6] = 24 h, 1 µM, compound concentration 1 uM, replicate 2
[7] = 24 h, 10 µM, compound concentration 10 uM, replicate 1
[8] = 24 h, 10 µM, compound concentration 10 uM, replicate 2
[9] = 48 h, 1 µM, compound concentration 1 uM, replicate 1
[10] = 48 h, 1 µM, compound concentration 1 uM, replicate 2
[11] = 48 h, 10 µM, compound concentration 10 uM, replicate 1
[12] = 48 h, 10 µM, compound concentration 10 uM, replicate 2

c1cc(OCCCN2CCCCC2)ccc1CN1CCCCC1 [JNJ-5207852]
Population Apoptotic (%) [1]: 36% | Population Fragmented Nuclei (%) [1]: 6% | Population Healthy Nuclei (%) [1]: 84% | Population Hoechst High Intensity Objects (%) [1]: 5% | Population Membrane Permeable-Phenotype (%) [1]: 0% | Population Mitochondria Different-Phenotype (%) [1]: 36% | Population Mitotic Cells (%) [1]: 63% | Population Normal (%) [1]: 94% | Population Pyknosed Nuclei (%) [1]: 8% | Population Tubulin-Different-Phenotype (%) [1]: 21% | Total Cell Count [1]: 577 | Population Apoptotic (%) [2]: 47% | Population Fragmented Nuclei (%) [2]: 10% | Population Healthy Nuclei (%) [2]: 75% | Population Mitochondria Different-Phenotype (%) [2]: 53% | Population Mitotic Cells (%) [2]: 52% | Population Pyknosed Nuclei (%) [2]: 13% | Population Tubulin-Different-Phenotype (%) [2]: 17% | Total Cell Count [2]: 310 | Population Apoptotic (%) [3]: 40% | Population Fragmented Nuclei (%) [3]: 7% | Population Healthy Nuclei (%) [3]: 75% | Population Hoechst High Intensity Objects (%) [3]: 7% | Population Membrane Permeable-Phenotype (%) [3]: 0% | Population Mitochondria Different-Phenotype (%) [3]: 63% | Population Mitotic Cells (%) [3]: 59% | Population Normal (%) [3]: 92% | Population Pyknosed Nuclei (%) [3]: 17% | Population Tubulin-Different-Phenotype (%) [3]: 52% | Total Cell Count [3]: 328 | Population Apoptotic (%) [4]: 66% | Population Healthy Nuclei (%) [4]: 67% | Population Hoechst High Intensity Objects (%) [4]: 11% | Population Membrane Permeable-Phenotype (%) [4]: 1% | Population Mitochondria Different-Phenotype (%) [4]: 69% | Population Mitotic Cells (%) [4]: 33% | Population Normal (%) [4]: 88% | Population Pyknosed Nuclei (%) [4]: 24% | Population Tubulin-Different-Phenotype (%) [4]: 41% | Total Cell Count [4]: 259 | Population Apoptotic (%) [5]: 25% | Population Fragmented Nuclei (%) [5]: 6% | Population Healthy Nuclei (%) [5]: 82% | Population Hoechst High Intensity Objects (%) [5]: 5% | Population Membrane Permeable-Phenotype (%) [5]: 1% | Population Mitochondria Different-Phenotype (%) [5]: 20% | Population Mitotic Cells (%) [5]: 74% | Population Normal (%) [5]: 94% | Population Pyknosed Nuclei (%) [5]: 11% | Population Tubulin-Different-Phenotype (%) [5]: 15% | Total Cell Count [5]: 710 | Population Apoptotic (%) [6]: 41% | Population Fragmented Nuclei (%) [6]: 11% | Population Healthy Nuclei (%) [6]: 79% | Population Hoechst High Intensity Objects (%) [6]: 3% | Population Membrane Permeable-Phenotype (%) [6]: 0% | Population Mitochondria Different-Phenotype (%) [6]: 30% | Population Mitotic Cells (%) [6]: 58% | Population Normal (%) [6]: 96% | Population Pyknosed Nuclei (%) [6]: 9% | Population Tubulin-Different-Phenotype (%) [6]: 12% | Total Cell Count [6]: 447 | Population Apoptotic (%) [7]: 47% | Population Fragmented Nuclei (%) [7]: 9% | Population Healthy Nuclei (%) [7]: 77% | Population Hoechst High Intensity Objects (%) [7]: 6% | Population Membrane Permeable-Phenotype (%) [7]: 1% | Population Mitochondria Different-Phenotype (%) [7]: 47% | Population Mitotic Cells (%) [7]: 52% | Population Normal (%) [7]: 93% | Population Pyknosed Nuclei (%) [7]: 13% | Population Tubulin-Different-Phenotype (%) [7]: 44% | Total Cell Count [7]: 414 | Population Apoptotic (%) [8]: 65% | Population Fragmented Nuclei (%) [8]: 8% | Population Healthy Nuclei (%) [8]: 79% | Population Hoechst High Intensity Objects (%) [8]: 5% | Population Membrane Permeable-Phenotype (%) [8]: 2% | Population Mitochondria Different-Phenotype (%) [8]: 50% | Population Mitotic Cells (%) [8]: 34% | Population Normal (%) [8]: 94% | Population Pyknosed Nuclei (%) [8]: 11% | Population Tubulin-Different-Phenotype (%) [8]: 35% | Total Cell Count [8]: 322 | Population Apoptotic (%) [9]: 17% | Population Fragmented Nuclei (%) [9]: 14% | Population Healthy Nuclei (%) [9]: 80% | Population Hoechst High Intensity Objects (%) [9]: 2% | Population Membrane Permeable-Phenotype (%) [9]: 1% | Population Mitochondria Different-Phenotype (%) [9]: 12% | Population Mitotic Cells (%) [9]: 82% | Population Normal (%) [9]: 97% | Population Pyknosed Nuclei (%) [9]: 5% | Population Tubulin-Different-Phenotype (%) [9]: 11% | Total Cell Count [9]: 1128 | Population Apoptotic (%) [10]: 23% | Population Fragmented Nuclei (%) [10]: 11% | Population Healthy Nuclei (%) [10]: 83% | Population Hoechst High Intensity Objects (%) [10]: 1% | Population Mitochondria Different-Phenotype (%) [10]: 17% | Population Mitotic Cells (%) [10]: 76% | Population Normal (%) [10]: 98% | Population Pyknosed Nuclei (%) [10]: 4% | Population Tubulin-Different-Phenotype (%) [10]: 9% | Total Cell Count [10]: 746 | Population Apoptotic (%) [11]: 34% | Population Fragmented Nuclei (%) [11]: 13% | Population Healthy Nuclei (%) [11]: 77% | Population Hoechst High Intensity Objects (%) [11]: 8% | Population Membrane Permeable-Phenotype (%) [11]: 1% | Population Mitochondria Different-Phenotype (%) [11]: 29% | Population Mitotic Cells (%) [11]: 65% | Population Normal (%) [11]: 91% | Population Pyknosed Nuclei (%) [11]: 8% | Population Tubulin-Different-Phenotype (%) [11]: 28% | Total Cell Count [11]: 619 | Population Apoptotic (%) [12]: 52% | Population Healthy Nuclei (%) [12]: 75% | Population Hoechst High Intensity Objects (%) [12]: 9% | Population Mitochondria Different-Phenotype (%) [12]: 38% | Population Mitotic Cells (%) [12]: 47% | Population Normal (%) [12]: 90% | Population Pyknosed Nuclei (%) [12]: 10% | Population Tubulin-Different-Phenotype (%) [12]: 30% | Total Cell Count [12]: 424

Cc1ccc(F)cc1C(=O)Nc1ccc(C(=O)N2Cc3cccn3Cc3ccccc32)c(Cl)c1 [LIXIVAPTAN]
Population Apoptotic (%) [1]: 36% | Population Fragmented Nuclei (%) [1]: 5% | Population Healthy Nuclei (%) [1]: 83% | Population Hoechst High Intensity Objects (%) [1]: 7% | Population Membrane Permeable-Phenotype (%) [1]: 0% | Population Mitochondria Different-Phenotype (%) [1]: 45% | Population Mitotic Cells (%) [1]: 63% | Population Normal (%) [1]: 92% | Population Pyknosed Nuclei (%) [1]: 10% | Population Tubulin-Different-Phenotype (%) [1]: 38% | Total Cell Count [1]: 486 | Population Apoptotic (%) [2]: 40% | Population Fragmented Nuclei (%) [2]: 6% | Population Healthy Nuclei (%) [2]: 74% | Population Hoechst High Intensity Objects (%) [2]: 5% | Population Mitochondria Different-Phenotype (%) [2]: 57% | Population Mitotic Cells (%) [2]: 60% | Population Normal (%) [2]: 94% | Population Pyknosed Nuclei (%) [2]: 19% | Population Tubulin-Different-Phenotype (%) [2]: 32% | Total Cell Count [2]: 335 | Population Apoptotic (%) [3]: 46% | Population Fragmented Nuclei (%) [3]: 6% | Population Healthy Nuclei (%) [3]: 70% | Population Hoechst High Intensity Objects (%) [3]: 10% | Population Membrane Permeable-Phenotype (%) [3]: 0% | Population Mitochondria Different-Phenotype (%) [3]: 75% | Population Mitotic Cells (%) [3]: 53% | Population Normal (%) [3]: 89% | Population Pyknosed Nuclei (%) [3]: 22% | Population Tubulin-Different-Phenotype (%) [3]: 78% | Total Cell Count [3]: 339 | Population Apoptotic (%) [4]: 50% | Population Healthy Nuclei (%) [4]: 67% | Population Hoechst High Intensity Objects (%) [4]: 6% | Population Membrane Permeable-Phenotype (%) [4]: 1% | Population Mitochondria Different-Phenotype (%) [4]: 81% | Population Mitotic Cells (%) [4]: 50% | Population Normal (%) [4]: 93% | Population Pyknosed Nuclei (%) [4]: 25% | Population Tubulin-Different-Phenotype (%) [4]: 67% | Total Cell Count [4]: 357 | Population Apoptotic (%) [5]: 30% | Population Fragmented Nuclei (%) [5]: 9% | Population Healthy Nuclei (%) [5]: 77% | Population Hoechst High Intensity Objects (%) [5]: 5% | Population Membrane Permeable-Phenotype (%) [5]: 0% | Population Mitochondria Different-Phenotype (%) [5]: 30% | Population Mitotic Cells (%) [5]: 69% | Population Normal (%) [5]: 94% | Population Pyknosed Nuclei (%) [5]: 13% | Population Tubulin-Different-Phenotype (%) [5]: 24% | Total Cell Count [5]: 595 | Population Apoptotic (%) [6]: 36% | Population Fragmented Nuclei (%) [6]: 10% | Population Healthy Nuclei (%) [6]: 76% | Population Hoechst High Intensity Objects (%) [6]: 7% | Population Mitochondria Different-Phenotype (%) [6]: 42% | Population Mitotic Cells (%) [6]: 63% | Population Normal (%) [6]: 92% | Population Tubulin-Different-Phenotype (%) [6]: 22% | Total Cell Count [6]: 423 | Population Apoptotic (%) [7]: 37% | Population Fragmented Nuclei (%) [7]: 5% | Population Healthy Nuclei (%) [7]: 69% | Population Hoechst High Intensity Objects (%) [7]: 7% | Population Membrane Permeable-Phenotype (%) [7]: 0% | Population Mitochondria Different-Phenotype (%) [7]: 74% | Population Mitotic Cells (%) [7]: 62% | Population Normal (%) [7]: 92% | Population Pyknosed Nuclei (%) [7]: 24% | Population Tubulin-Different-Phenotype (%) [7]: 71% | Total Cell Count [7]: 392 | Population Apoptotic (%) [8]: 58% | Population Fragmented Nuclei (%) [8]: 8% | Population Healthy Nuclei (%) [8]: 72% | Population Hoechst High Intensity Objects (%) [8]: 6% | Population Mitochondria Different-Phenotype (%) [8]: 78% | Population Mitotic Cells (%) [8]: 41% | Population Normal (%) [8]: 93% | Population Pyknosed Nuclei (%) [8]: 19% | Population Tubulin-Different-Phenotype (%) [8]: 69% | Total Cell Count [8]: 401 | Population Apoptotic (%) [9]: 22% | Population Fragmented Nuclei (%) [9]: 12% | Population Healthy Nuclei (%) [9]: 80% | Population Hoechst High Intensity Objects (%) [9]: 2% | Population Membrane Permeable-Phenotype (%) [9]: 0% | Population Mitochondria Different-Phenotype (%) [9]: 19% | Population Mitotic Cells (%) [9]: 77% | Population Normal (%) [9]: 97% | Population Pyknosed Nuclei (%) [9]: 6% | Population Tubulin-Different-Phenotype (%) [9]: 17% | Total Cell Count [9]: 995 | Population Apoptotic (%) [10]: 17% | Population Hoechst High Intensity Objects (%) [10]: 4% | Population Mitochondria Different-Phenotype (%) [10]: 24% | Population Mitotic Cells (%) [10]: 82% | Population Normal (%) [10]: 95% | Population Pyknosed Nuclei (%) [10]: 7% | Population Tubulin-Different-Phenotype (%) [10]: 21% | Total Cell Count [10]: 643 | Population Apoptotic (%) [11]: 43% | Population Fragmented Nuclei (%) [11]: 9% | Population Healthy Nuclei (%) [11]: 74% | Population Hoechst High Intensity Objects (%) [11]: 7% | Population Membrane Permeable-Phenotype (%) [11]: 0% | Population Mitochondria Different-Phenotype (%) [11]: 72% | Population Mitotic Cells (%) [11]: 56% | Population Normal (%) [11]: 92% | Population Pyknosed Nuclei (%) [11]: 16% | Population Tubulin-Different-Phenotype (%) [11]: 69% | Total Cell Count [11]: 489 | Population Apoptotic (%) [12]: 46% | Population Fragmented Nuclei (%) [12]: 11% | Population Hoechst High Intensity Objects (%) [12]: 8% | Population Mitochondria Different-Phenotype (%) [12]: 71% | Population Mitotic Cells (%) [12]: 53% | Population Normal (%) [12]: 91% | Population Pyknosed Nuclei (%) [12]: 14% | Population Tubulin-Different-Phenotype (%) [12]: 59% | Total Cell Count [12]: 437
